Here are results for 7 molecules from article PMC12082725 (Journal of Enzyme Inhibition and Medicinal Chemistry, 2025).

A word on the Kd: it is the free concentration of one partner at which half of the binding sites on the other are occupied at equilibrium, for simple one-to-one binding. What is called IC50 is the point on the concentration scale where inhibition reaches its midpoint. Higher therefore signals weaker potency.

Experiment [1] deals with SARS-CoV-2 NP-RNA interaction (Severe acute respiratory syndrome coronavirus 2, UniProt P0DTC9). Kind of experiment: biochemical. The class given is biochemical. To be noted: for inhibition rate of the NP-RNA interaction: compound at 50 μM.
The target of a further experiment is SARS-CoV-2 NP NTD (Severe acute respiratory syndrome coronavirus 2, UniProt P0DTC9). Kind of experiment: BLI binding of compounds to NP NTD. To be noted: NP NTD (residues 44 to 174). (Biolayer interferometry detects binding as a change in optical thickness at a sensor tip.)
Another experiment concerns the target SARS-CoV-2 NP CTD (Severe acute respiratory syndrome coronavirus 2, UniProt P0DTC9). Put plainly: BLI binding of compounds to NP CTD. Put shortly: (§1)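 Target was recombinant E. coli-expressed SARS-CoV-2 NP, either CTD or full-length (1–419). Protein at 0.39 mg/ml was biotinylated for 30 min at RT, then loaded at 100 μg/ml onto streptavidin sensors for 20 min. After a 60 s baseline, increasing test compound concentrations gave 120 s association and 300 s dissociation. Run in PBS/0.01% Tween-20 at 30 °C; double-reference subtracted; KD from a global 1:1 Langmuir fit.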

The target of experiment [2] is RNA-induced LLPS of the NP (Severe acute respiratory syndrome coronavirus 2, UniProt P0DTC9). It is filed as biochemical, SARS-CoV-2.
The target of another experiment is SARS-CoV-2 NP (Severe acute respiratory syndrome coronavirus 2, UniProt P0DTC9). Put plainly: BLI binding of compounds to full-length NP. In short, it runs like this: as §1
The next experiment concerns the target NP NTD. To be noted: read-out: Kd, NP NTD; via bio-layer interferometry assay; ref [28]; cited from earlier work.

Read-outs that look alike come from different tables or passages of the source.

As to `CC(C)[N+]1(C)[C@@H]2CC[C@H]1C[C@@H](OC(=O)C(CO)c1ccccc1)C2` (some centres unmarked) [ipratropium bromide], in experiment [1] (HTRF, 50 μM), the “inhibitory effect on NP-RNA interaction (in words)” value (shortened to “inhibitory effect”) is “neither compound affected”.

As to `O=C(O)c1cc(O)c2c(c1)[C@@H]([C@H]1c3cc(C(=O)O)cc(O)c3C(=O)c3c(O[C@@H]4O[C@H](CO)[C@@H](O)[C@H](O)[C@H]4O)cccc31)c1cccc(O[C@@H]3O[C@H](CO)[C@@H](O)[C@H](O)[C@H]3O)c1C2=O` [sennoside B], the “binding to NP NTD” value on SARS-CoV-2 NP NTD is on record as “neither sennoside A nor sennoside B bound”. In addition, the figures for the Kd on SARS-CoV-2 NP CTD and at SARS-CoV-2 NP were 529 ± 16 nM and 765 ± 12 nM, respectively. Further, the “inhibition of RNA-induced LLPS of the NP” value in experiment [2] is reported as “significantly inhibited”. Further, the concentration for half-maximal inhibition (IC50) in experiment [1] was found to be 1050 ± 230 nM. Moreover, the “inhibition rate of the NP-RNA interaction” value in experiment [1] (HTRF) was “exceeding 98%”.

For `COc1ccc(CC(C)NCC(O)c2ccc(O)c(NC=O)c2)cc1` (centres unmarked) [formoterol], the “inhibitory effect” value in experiment [1] (HTRF, 50 μM) is “neither compound affected”.

For the molecule `COc1ccc2cc([C@H](C)C(=O)O)ccc2c1` [naproxen], in experiment [1], the “inhibitory effect” value is reported as “did not inhibit”.

Regarding `O=C(O)c1cc(O)c2c(c1)[C@H]([C@H]1c3cc(C(=O)O)cc(O)c3C(=O)c3c(O[C@@H]4O[C@H](CO)[C@@H](O)[C@H](O)[C@H]4O)cccc31)c1cccc(O[C@@H]3O[C@H](CO)[C@@H](O)[C@H](O)[C@H]3O)c1C2=O` [sennoside A], the “binding to NP NTD” value on SARS-CoV-2 NP NTD was “neither sennoside A nor sennoside B bound”. Besides, the Kd at SARS-CoV-2 NP CTD stood at 1820 ± 30 nM; at SARS-CoV-2 NP, 962 ± 19 nM. The “inhibition of RNA-induced LLPS of the NP” value in experiment [2] is “relatively weaker activity”. In addition, in experiment [1], the IC50 is 3170 ± 390 nM. Moreover, the “inhibition rate of the NP-RNA interaction” value in experiment [1] (HTRF) is “exceeding 98%”.

For the molecule `Cc1ccc(C(=O)Nc2ccc(S(=O)(=O)O)c3cc(S(=O)(=O)O)cc(S(=O)(=O)O)c23)cc1NC(=O)c1cccc(NC(=O)Nc2cccc(C(=O)Nc3cc(C(=O)Nc4ccc(S(=O)(=O)O)c5cc(S(=O)(=O)O)cc(S(=O)(=O)O)c45)ccc3C)c2)c1` [suramin], the Kd at NP NTD was 2740 nM.

Regarding `CCOC(=O)c1c(CSc2ccccc2)n(C)c2cc(Br)c(O)c(CN(C)C)c12` [umifenovir], the “inhibitory effect” value in experiment [1] (HTRF, 50 μM) is listed as “no inhibitory effect”.
